From ChEMBL document CHEMBL5653622 (Oncotarget, 2016)
Active and inactive are the calls of the source. The calls are words filed in the database; no cut-off is given here.

Assays:
[1] = target: Mitogen-activated protein kinase 13 (Homo sapiens) (UniProt O15264); assay: Inhibition of human p38d MAPK assessed as remaining activity at 10 uM in presence of ATP by radiometric kinase assay relative to control
[2] = target: Vascular endothelial growth factor receptor 1 (Homo sapiens, UniProt P17948); assay: Inhibition of VEGFR1 (unknown origin) by FRET based Z-LYTE kinase assay
[3] = target: Mitogen-activated protein kinase 3 (Homo sapiens) (UniProt P27361); assay: Inhibition of human ERK1 assessed as remaining activity at 10 uM in presence of ATP by radiometric kinase assay relative to control
[4] = target: Serine/threonine-protein kinase Nek2 (Homo sapiens) (UniProt P51955); assay: Inhibition of human NEK2a assessed as remaining activity at 10 uM in presence of ATP by radiometric kinase assay relative to control
[5] = target: Ephrin type-A receptor 4 (Homo sapiens) (UniProt P54764); assay: Inhibition of human EPH-A4 assessed as remaining activity at 10 uM in presence of ATP by radiometric kinase assay relative to control
Homo sapiens [6] = species: Homo sapiens; assay: Inhibition of human VEG-FR assessed as remaining activity at 10 uM in presence of ATP by radiometric kinase assay relative to control
[7] = target: Ribosomal protein S6 kinase alpha-3 (Homo sapiens, UniProt P51812); assay: Inhibition of human RSK2 at 10 uM in presence of ATP by radiometric kinase assay relative to control
[8] = target: Serine/threonine-protein kinase PLK1 (Homo sapiens) (UniProt P53350); assay: Inhibition of human PLK1 assessed as remaining activity at 10 uM in presence of ATP by radiometric kinase assay relative to control
[9] = target: Dual specificity testis-specific protein kinase 1 (Homo sapiens) (UniProt Q15569); assay: Inhibition of human TESK1 assessed as remaining activity at 10 uM in presence of ATP by radiometric kinase assay relative to control
[10] = target: Fibroblast growth factor receptor 1 (Homo sapiens) (UniProt P11362); assay: Inhibition of human FGF-R1 assessed as remaining activity at 10 uM in presence of ATP by radiometric kinase assay relative to control
[11] = target: Serine/threonine-protein kinase BRSK2 (Homo sapiens) (UniProt Q8IWQ3); assay: Inhibition of human BRSK2 assessed as remaining activity at 10 uM in presence of ATP by radiometric kinase assay relative to control
Homo sapiens [12] = species: Homo sapiens; assay: Inhibition of human AMPK assessed as remaining activity at 10 uM in presence of ATP by radiometric kinase assay relative to control
[13] = target: SRSF protein kinase 1 (Homo sapiens) (UniProt Q96SB4); assay: Inhibition of human SRPK1 assessed as remaining activity at 10 uM in presence of ATP by radiometric kinase assay relative to control
[14] = target: Mitogen-activated protein kinase 1 (Homo sapiens) (UniProt P28482); assay: Inhibition of human ERK2 assessed as remaining activity at 10 uM in presence of ATP by radiometric kinase assay relative to control
[15] = target: T1, MAP/microtubule affinity-regulating kinase 3 (Homo sapiens, UniProt P27448); assay: Inhibition of human MARK3 by FRET based Z-LYTE kinase assay
Target sequence in this assay (P27448 whole entry): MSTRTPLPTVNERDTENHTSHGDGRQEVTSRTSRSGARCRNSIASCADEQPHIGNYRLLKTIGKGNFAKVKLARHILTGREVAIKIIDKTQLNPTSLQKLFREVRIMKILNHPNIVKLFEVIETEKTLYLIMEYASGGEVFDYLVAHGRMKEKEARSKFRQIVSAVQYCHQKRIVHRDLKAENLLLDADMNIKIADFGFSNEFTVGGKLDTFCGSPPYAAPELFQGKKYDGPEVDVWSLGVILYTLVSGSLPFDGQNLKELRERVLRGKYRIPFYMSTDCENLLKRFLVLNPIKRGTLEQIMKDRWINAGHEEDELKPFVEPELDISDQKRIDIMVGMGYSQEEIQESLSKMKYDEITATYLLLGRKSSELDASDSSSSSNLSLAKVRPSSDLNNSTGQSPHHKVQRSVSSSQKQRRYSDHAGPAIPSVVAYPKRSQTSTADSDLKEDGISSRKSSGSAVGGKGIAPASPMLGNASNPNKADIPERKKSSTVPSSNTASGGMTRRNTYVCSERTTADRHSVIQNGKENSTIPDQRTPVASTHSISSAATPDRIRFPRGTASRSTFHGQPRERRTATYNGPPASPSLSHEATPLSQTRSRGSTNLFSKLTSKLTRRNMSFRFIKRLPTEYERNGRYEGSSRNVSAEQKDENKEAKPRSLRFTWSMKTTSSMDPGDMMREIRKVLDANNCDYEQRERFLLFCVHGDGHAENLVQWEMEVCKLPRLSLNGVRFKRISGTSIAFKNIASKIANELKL

SW-620 = assay: Induction of apoptosis in human SW620 cells assessed as increased in cleaved PARP in presence of SN38 by Western blotting analysis; type: functional, cell-based
[16] = target: Mitogen-activated protein kinase 15 (Homo sapiens, UniProt Q8TD08); assay: Inhibition of human ERK8 in presence of ATP by radiometric kinase assay
[17] = target: Dual specificity mitogen-activated protein kinase kinase 1 (Homo sapiens) (UniProt Q02750); assay: Inhibition of human MKK1 assessed as remaining activity at 10 uM in presence of ATP by radiometric kinase assay relative to control
[18] = target: Serine/threonine-protein kinase 16 (Homo sapiens) (UniProt O75716); assay: Inhibition of human MPSK1 assessed as remaining activity at 10 uM in presence of ATP by radiometric kinase assay relative to control
[19] = target: Casein kinase I (Homo sapiens) (UniProt Q9HCP0+P78368+P48730+P49674+P48729); assay: Inhibition of human CK1 assessed as remaining activity at 10 uM in presence of ATP by radiometric kinase assay relative to control; type: protein assay
[20] = target: Casein kinase 2 (Homo sapiens) (UniProt P67870+P68400+P19784+Q8NEV1); assay: Inhibition of human CK2 assessed as remaining activity at 10 uM in presence of ATP by radiometric kinase assay relative to control; type: protein assay
[21] = target: NUAK family SNF1-like kinase 1 (Homo sapiens) (UniProt O60285); assay: Inhibition of human NUAK1 at 10 uM in presence of ATP by radiometric kinase assay relative to control
[22] = target: Serine/threonine-protein kinase pim-2 (Homo sapiens) (UniProt Q9P1W9); assay: Inhibition of human PIM2 assessed as remaining activity at 10 uM in presence of ATP by radiometric kinase assay relative to control
[23] = target: T1, MAP/microtubule affinity-regulating kinase 3; assay: Inhibition of human MARK3 assessed as remaining activity at 10 uM in presence of ATP by radiometric kinase assay relative to control
Target sequence in this assay (P27448 whole entry, looked up): as the sequence (P27448 whole entry) above

[24] = target: Ribosomal protein S6 kinase alpha-1 (Homo sapiens, UniProt Q15418); assay: Inhibition of human RSK1 at 10 uM in presence of ATP by radiometric kinase assay relative to control
Mus musculus = assay: In vivo inhibition of total CHK1 in CRTac:Ncr-Fox1 athymic mouse xenografted with human Calu-6 cells at 150 mg/kg, po in presence of gemcitabine and carboplatin by Western blotting analysis; type: functional, organism-based
In short: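 Female CRTac:Ncr-Fox1(nu) athymic mice carried s.c. Calu6 xenografts. Tumors were taken 6h after the last inhibitor dose, lysed in CHAPS buffer, and immunoblotted with GAPDH as loading control.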

[25] = target: Mitogen-activated protein kinase 11 (Homo sapiens) (UniProt Q15759); assay: Inhibition of human p38b MAPK assessed as remaining activity at 10 uM in presence of ATP by radiometric kinase assay relative to control
[26] = Toxicity in Emu-Myc driven transgenic mouse transplant model of B-cell lymphoma assessed as reduction in weight of lung at 150 mg/kg, po administered for 9 days; type: organism-based; conditions: in vivo, 216 h, time 9 day
[27] = Half life in BALB/C mouse plasma at 10 mg/kg, po by LC/MS-MS analysis; type: ADME, organism-based
In short: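 Female BALB/c mice received a single bolus of 10mg/kg, either i.v. or p.o. The oral vehicle was DPTW (10% DMSO, 20% PEG400, 5% Tween 80, 65% water). Plasma and spleen homogenates were extracted with methanol containing internal standards. Drug levels were measured by LC/MS-MS, and pharmacokinetic parameters were calculated from the concentration-time profiles.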

[28] = target: Tyrosine-protein kinase CSK (Homo sapiens) (UniProt P41240); assay: Inhibition of human CSK assessed as remaining activity at 10 uM in presence of ATP by radiometric kinase assay relative to control

Sequence of Mitogen-activated protein kinase 11 (Homo sapiens) (Q15759 whole entry): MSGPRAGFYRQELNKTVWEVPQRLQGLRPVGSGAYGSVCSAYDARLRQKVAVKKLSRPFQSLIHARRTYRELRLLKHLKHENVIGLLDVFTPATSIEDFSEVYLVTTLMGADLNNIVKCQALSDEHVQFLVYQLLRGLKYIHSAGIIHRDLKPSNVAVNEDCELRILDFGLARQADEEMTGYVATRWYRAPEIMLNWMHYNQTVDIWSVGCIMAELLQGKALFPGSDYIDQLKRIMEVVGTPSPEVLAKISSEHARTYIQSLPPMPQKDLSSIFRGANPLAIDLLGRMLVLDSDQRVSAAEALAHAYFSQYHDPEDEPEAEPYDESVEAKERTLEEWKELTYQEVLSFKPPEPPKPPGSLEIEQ
Sequence of Serine/threonine-protein kinase pim-2 (Homo sapiens) (Q9P1W9 whole entry, looked up): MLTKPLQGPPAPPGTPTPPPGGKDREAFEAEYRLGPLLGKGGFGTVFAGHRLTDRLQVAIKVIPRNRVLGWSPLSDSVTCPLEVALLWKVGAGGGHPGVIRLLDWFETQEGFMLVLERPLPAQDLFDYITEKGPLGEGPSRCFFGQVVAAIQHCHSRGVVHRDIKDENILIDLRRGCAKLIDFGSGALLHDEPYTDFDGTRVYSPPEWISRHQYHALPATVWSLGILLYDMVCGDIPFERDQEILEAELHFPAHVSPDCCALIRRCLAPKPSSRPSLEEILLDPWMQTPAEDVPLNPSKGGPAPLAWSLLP
Sequence of Serine/threonine-protein kinase PLK1 (Homo sapiens) (P53350 whole entry): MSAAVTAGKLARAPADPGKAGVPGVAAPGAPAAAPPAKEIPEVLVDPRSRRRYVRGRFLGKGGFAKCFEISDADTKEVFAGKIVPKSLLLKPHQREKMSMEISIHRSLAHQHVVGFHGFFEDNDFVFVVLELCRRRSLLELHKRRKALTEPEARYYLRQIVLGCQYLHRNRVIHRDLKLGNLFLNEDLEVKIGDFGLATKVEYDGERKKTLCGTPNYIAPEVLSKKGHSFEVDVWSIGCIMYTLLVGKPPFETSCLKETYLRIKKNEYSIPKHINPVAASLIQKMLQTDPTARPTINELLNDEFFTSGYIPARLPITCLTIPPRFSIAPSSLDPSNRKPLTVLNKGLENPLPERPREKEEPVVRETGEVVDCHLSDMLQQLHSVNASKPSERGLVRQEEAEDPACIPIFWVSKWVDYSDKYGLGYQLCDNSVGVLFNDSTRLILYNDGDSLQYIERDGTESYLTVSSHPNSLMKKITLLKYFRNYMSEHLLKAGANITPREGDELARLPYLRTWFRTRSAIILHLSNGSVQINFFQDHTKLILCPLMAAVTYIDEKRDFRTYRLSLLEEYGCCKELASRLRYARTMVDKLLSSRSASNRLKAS
Sequence of Mitogen-activated protein kinase 15 (Q8TD08 whole entry): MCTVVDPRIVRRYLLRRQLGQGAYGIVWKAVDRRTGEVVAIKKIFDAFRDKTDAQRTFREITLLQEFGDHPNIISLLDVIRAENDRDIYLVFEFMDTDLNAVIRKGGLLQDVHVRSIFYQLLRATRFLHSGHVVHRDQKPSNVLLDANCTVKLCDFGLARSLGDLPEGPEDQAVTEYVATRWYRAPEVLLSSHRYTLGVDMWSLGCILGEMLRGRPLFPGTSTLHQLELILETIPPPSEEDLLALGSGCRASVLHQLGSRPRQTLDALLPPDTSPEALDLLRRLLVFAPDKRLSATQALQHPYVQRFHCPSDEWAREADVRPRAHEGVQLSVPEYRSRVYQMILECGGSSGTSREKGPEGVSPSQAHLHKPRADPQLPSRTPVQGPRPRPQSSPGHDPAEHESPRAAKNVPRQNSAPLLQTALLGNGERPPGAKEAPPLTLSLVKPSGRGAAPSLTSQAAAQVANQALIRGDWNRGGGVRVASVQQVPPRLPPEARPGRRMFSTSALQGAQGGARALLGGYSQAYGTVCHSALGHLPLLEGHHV
Sequence of Dual specificity mitogen-activated protein kinase kinase 1 (Homo sapiens) (Q02750 whole entry): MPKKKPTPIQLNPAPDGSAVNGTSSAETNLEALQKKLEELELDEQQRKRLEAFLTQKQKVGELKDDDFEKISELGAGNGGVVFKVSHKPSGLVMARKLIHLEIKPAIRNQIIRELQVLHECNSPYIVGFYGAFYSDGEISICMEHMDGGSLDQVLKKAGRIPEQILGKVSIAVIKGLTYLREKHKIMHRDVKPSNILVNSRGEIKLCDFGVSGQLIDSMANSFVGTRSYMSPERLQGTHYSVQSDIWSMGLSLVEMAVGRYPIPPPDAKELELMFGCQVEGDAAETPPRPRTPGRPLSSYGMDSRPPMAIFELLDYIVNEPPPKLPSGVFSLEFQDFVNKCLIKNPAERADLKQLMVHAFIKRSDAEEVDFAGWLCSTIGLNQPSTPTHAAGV
Sequence of Mitogen-activated protein kinase 3 (Homo sapiens) (P27361 whole entry): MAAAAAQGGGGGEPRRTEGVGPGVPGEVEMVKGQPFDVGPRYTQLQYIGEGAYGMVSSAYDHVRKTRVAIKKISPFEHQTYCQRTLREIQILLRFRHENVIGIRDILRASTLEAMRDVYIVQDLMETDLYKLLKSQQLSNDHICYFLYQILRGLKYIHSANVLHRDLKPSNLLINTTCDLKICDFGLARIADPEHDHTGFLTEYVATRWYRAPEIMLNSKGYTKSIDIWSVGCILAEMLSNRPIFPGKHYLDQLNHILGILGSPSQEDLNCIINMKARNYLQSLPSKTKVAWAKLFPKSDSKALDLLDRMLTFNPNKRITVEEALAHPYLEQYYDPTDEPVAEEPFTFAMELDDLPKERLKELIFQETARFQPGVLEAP
Sequence of Serine/threonine-protein kinase Nek2 (Homo sapiens) (P51955 whole entry): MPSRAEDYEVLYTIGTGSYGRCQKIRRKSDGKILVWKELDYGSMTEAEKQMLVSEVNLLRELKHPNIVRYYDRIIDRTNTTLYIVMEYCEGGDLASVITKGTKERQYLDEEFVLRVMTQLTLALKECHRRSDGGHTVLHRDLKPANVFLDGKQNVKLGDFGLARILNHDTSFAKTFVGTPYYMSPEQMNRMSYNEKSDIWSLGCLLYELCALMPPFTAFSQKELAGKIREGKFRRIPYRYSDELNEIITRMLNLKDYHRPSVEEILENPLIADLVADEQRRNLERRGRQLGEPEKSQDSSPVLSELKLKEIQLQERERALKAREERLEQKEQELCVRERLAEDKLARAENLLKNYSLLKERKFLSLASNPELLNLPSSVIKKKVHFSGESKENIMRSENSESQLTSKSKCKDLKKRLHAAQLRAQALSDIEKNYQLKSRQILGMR
Sequence of Serine/threonine-protein kinase 16 (Homo sapiens) (O75716 whole entry): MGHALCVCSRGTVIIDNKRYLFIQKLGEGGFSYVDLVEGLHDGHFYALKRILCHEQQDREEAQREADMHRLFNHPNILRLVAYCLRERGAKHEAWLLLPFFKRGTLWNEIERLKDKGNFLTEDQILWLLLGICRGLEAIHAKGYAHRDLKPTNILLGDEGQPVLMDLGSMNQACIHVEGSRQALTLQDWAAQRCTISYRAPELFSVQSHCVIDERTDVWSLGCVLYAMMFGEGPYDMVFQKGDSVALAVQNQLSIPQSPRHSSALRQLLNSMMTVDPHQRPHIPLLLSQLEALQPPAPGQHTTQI

## N#Cc1cnc(Nc2cc(NC[C@H]3CNCCO3)c(C(F)(F)F)cn2)cn1 [SRA-737]
[1]
  Activity: 54%
[2]
  IC50: 15800 nM
[3]
  Activity: 75%
[4]
  Activity: 96%
[5]
  Activity: 71%
Homo sapiens [6]
  Activity: 13%
[7]
  inhibition: 81%
[8]
  Activity: 103%
[9]
  Activity: 101%
[10]
  Activity: 33%
[11]
  Activity: 35%
Homo sapiens [12]
  Activity: 32%
[13]
  Activity: 82%
[14]
  Activity: 98%
[15]
  IC50: 698 nM
SW-620
  Activity: Active
[16]
  IC50: 130 nM
[17]
  Activity: 68%
[18]
  Activity: 122%
[19]
  Activity: 85%
[20]
  Activity: 81%
[21]
  inhibition: 94%
[22]
  Activity: 88%
[23]
  Activity: 13%
[24]
  inhibition: 93%
Mus musculus
  inhibition: Active
[25]
  Activity: 90%
[26]
  Activity: Toxic
[27]
  half-life: 2.85 h
[28]
  Activity: 82%
